Experimental findings from ChEMBL document CHEMBL4261600 (Eur J Med Chem, 2018) are described below.

By GI50 is commonly meant the concentration giving 50% growth inhibition.

For data set [1], the target named is Ribosomal protein S6 kinase alpha-4 (Homo sapiens) (UniProt O75676). Nature of the data set: Binding affinity to wild-type human partial length C-terminal RPS6KA4 kinase domain 2 (M375 to T705 residues) expressed in mammalian expression system assessed as remaining unbound target protein level at 1000 nM by Kinomescan method relative to control. The essentials: (§1)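 Profiled in a KINOMEscan binding panel with the inhibitor at a single concentration of 1 μM. Binding to each kinase was read out as percent of control, relative to a DMSO control. Strong binders were defined as those with a percent control value below 1.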

In data set [2] the target is Receptor tyrosine-protein kinase erbB-3 (Homo sapiens) (UniProt P21860). The data set is described as follows: Binding affinity to wild-type human partial length ERBB3 (G684 to A987 residues) expressed in mammalian expression system assessed as remaining unbound target protein level at 1000 nM by Kinomescan method relative to control. An outline of the steps: (§2)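 KINOMEscan binding panel of 468 kinases/mutants. Inhibitor was tested at a single concentration of 1 μM. Binding is reported as percent of control, defined relative to a DMSO control.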

Data set [3] concerns Receptor-type tyrosine-protein kinase FLT3 (Homo sapiens), P36888 [R834Q]. Nature of the data set: Binding affinity to human partial length FLT3 R834Q mutant (V592 to Y969 residues) expressed in mammalian expression system assessed as remaining unbound target protein level at 1000 nM by Kinomescan method relative to control. An outline of the steps:
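KINOMEscan competition-binding profiling across the panel of 468 kinases and mutants, with inhibitor tested at 1 μM. Binding is expressed as percent of control, with DMSO as the reference control.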

Data set [4] concerns the target STE20/SPS1-related proline-alanine-rich protein kinase (Homo sapiens) (UniProt Q9UEW8). The data set is described as follows: Binding affinity to wild-type human partial length STK39 (P43 to I357 residues) expressed in mammalian expression system assessed as remaining unbound target protein level at 1000 nM by Kinomescan method relative to control.
Data set [5] has as its target ALK tyrosine kinase receptor (Homo sapiens) (UniProt Q9UM73). Nature of the data set: Binding affinity to wild-type human partial length ALK (I1088 to E1409 residues) expressed in mammalian expression system assessed as remaining unbound target protein level at 1000 nM by Kinomescan method relative to control. An outline of the steps:
as §1

For data set [6], the target named is Mitogen-activated protein kinase kinase kinase 9 (Homo sapiens) (UniProt P80192). Nature of the data set: Binding affinity to wild-type human partial length MLK1 (V88 to W426 residues) expressed in bacterial expression system assessed as remaining unbound target protein level at 1000 nM by Kinomescan method relative to control. The essentials:
as §2

A short description of data set [7]: Apparent volume of distribution in Sprague-Dawley rat at 3 mg/kg, iv by LC-MS/MS analysis. Format: ADME, organism-based. The conditions noted are these: in vivo, read-out: Vz. An outline of the steps:
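Non-compartmental PK. Male SD rats 190-210 g, mice and beagle dogs acclimatized one week, fasted 12 h with water, split into iv and po groups (mice 48, rats 6, dogs 6). iv 3/3/2 mg/kg (mice/rats/dogs); po 10/20/10 mg/kg; vehicle DMSO in 5% glucose water. Blood at 2 or 5 to 720 min; plasma protein-precipitated with methanol, caffeine internal standard, LC-MS/MS.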

The target in data set [8] is Protein kinase C eta type (Homo sapiens) (UniProt P24723). Nature of the data set: Binding affinity to wild-type human partial length PRKCH (S324 to P683 residues) expressed in bacterial expression system assessed as remaining unbound target protein level at 1000 nM by Kinomescan method relative to control.
The target of data set [9] is Tyrosine-protein kinase BTK (Homo sapiens) (UniProt Q06187). Nature of the data set: Binding affinity to wild-type human full length BTK (M1 to S659 residues) expressed in mammalian expression system assessed as remaining unbound target protein level at 1000 nM by Kinomescan method relative to control. The essentials:
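Single-point competition binding screen across a panel of 468 kinases and mutants, with the inhibitor at 1 μM. Binding is read out as percent of a DMSO control, and targets below 1 percent control were classed as strong binders.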

For data set [10], the target named is Mitogen-activated protein kinase kinase kinase kinase 3 (Homo sapiens) (UniProt Q8IVH8). Nature of the data set: Binding affinity to wild-type human partial length MAP4K3 (M1 to D301 residues) expressed in bacterial expression system assessed as remaining unbound target protein level at 1000 nM by Kinomescan method relative to control.
The test system of a further data set is GISTT1. Nature of the data set: Antiproliferative activity against human GISTT1 cells after 72 hrs by Celltiter-Glo assay. To be noted: GISTT1, 72 h. Format: functional. The essentials: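 Cells seeded at 3000/well in 96-well plates, exposed to serially diluted compound for 72 h at 37 °C, 5% CO2. Viability read by CellTiter-Glo luminescence and normalized to DMSO control. GI50 derived from curve fit, mean of three independent measurements. Culture media: DMEM/10% FBS for adherent lines; IMDM for MV4-11 and MEC-1/2; RPMI 1640 for suspension lines and CHL.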
Background: In ATP-based viability assays light output follows the ATP content of the culture.

The target of data set [11] is RAC-gamma serine/threonine-protein kinase (Homo sapiens) (UniProt Q9Y243). Nature of the data set: Binding affinity to wild-type human partial length AKT3 expressed in bacterial expression system assessed as remaining unbound target protein level at 1000 nM by Kinomescan method relative to control. The essentials:
as §1

Data set [12] concerns the target Serine/threonine-protein kinase Nek6 (Homo sapiens) (UniProt Q9HC98). Nature of the data set: Binding affinity to wild-type human full length NEK6 (M8 to T313 residues) expressed in bacterial expression system assessed as remaining unbound target protein level at 1000 nM by Kinomescan method relative to control. The essentials: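 KINOMEscan competition binding profile across a panel of 468 kinases and mutants, with the inhibitor tested at a single concentration of 1 μM. Binding is reported as percent of control, meaning signal relative to a DMSO control.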

Data set [13] deals with Receptor-interacting serine/threonine-protein kinase 1 (Homo sapiens) (UniProt Q13546). The data set is described as follows: Binding affinity to wild-type human partial length RIPK1 (M1 to K305 residues) expressed in bacterial expression system assessed as remaining unbound target protein level at 1000 nM by Kinomescan method relative to control.
The target of data set [14] is Rhodopsin kinase GRK1 (Homo sapiens) (UniProt Q15835). The data set is described as follows: Binding affinity to wild-type human full length GRK1 (M1 to S563 residues) expressed in mammalian expression system assessed as remaining unbound target protein level at 1000 nM by Kinomescan method relative to control. The essentials: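 KINOMEscan competition binding panel run at 1 μM inhibitor; binding reported as percent of DMSO control (remaining target bound versus vehicle).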

The test system of a further data set is MV4-11. The data set is described as follows: Induction of apoptosis in human MV4-11 cells assessed as decrease in MCL-1 level after 2 hrs by immunoblotting analysis. Type of data set: functional, cell-based. Background: In western blotting, separated proteins are transferred to a membrane and probed.
Data set [15] deals with Dual specificity mitogen-activated protein kinase kinase 4 (Homo sapiens) (UniProt P45985). The data set is described as follows: Binding affinity to wild-type human partial length MEK4 (S84 to D399 residues) expressed in mammalian expression system assessed as remaining unbound target protein level at 1000 nM by Kinomescan method relative to control. An outline of the steps: as §2

Data set [16] addresses Calcium/calmodulin-dependent protein kinase type II subunit alpha (Homo sapiens) (UniProt Q9UQM7). Nature of the data set: Binding affinity to wild-type human partial length CAMK2A (M1 to K328 residues) expressed in bacterial expression system assessed as remaining unbound target protein level at 1000 nM by Kinomescan method relative to control. An outline of the steps:
as §1

Chain of Receptor tyrosine-protein kinase erbB-3 (Homo sapiens) (P21860 whole entry, the tested form may be a part): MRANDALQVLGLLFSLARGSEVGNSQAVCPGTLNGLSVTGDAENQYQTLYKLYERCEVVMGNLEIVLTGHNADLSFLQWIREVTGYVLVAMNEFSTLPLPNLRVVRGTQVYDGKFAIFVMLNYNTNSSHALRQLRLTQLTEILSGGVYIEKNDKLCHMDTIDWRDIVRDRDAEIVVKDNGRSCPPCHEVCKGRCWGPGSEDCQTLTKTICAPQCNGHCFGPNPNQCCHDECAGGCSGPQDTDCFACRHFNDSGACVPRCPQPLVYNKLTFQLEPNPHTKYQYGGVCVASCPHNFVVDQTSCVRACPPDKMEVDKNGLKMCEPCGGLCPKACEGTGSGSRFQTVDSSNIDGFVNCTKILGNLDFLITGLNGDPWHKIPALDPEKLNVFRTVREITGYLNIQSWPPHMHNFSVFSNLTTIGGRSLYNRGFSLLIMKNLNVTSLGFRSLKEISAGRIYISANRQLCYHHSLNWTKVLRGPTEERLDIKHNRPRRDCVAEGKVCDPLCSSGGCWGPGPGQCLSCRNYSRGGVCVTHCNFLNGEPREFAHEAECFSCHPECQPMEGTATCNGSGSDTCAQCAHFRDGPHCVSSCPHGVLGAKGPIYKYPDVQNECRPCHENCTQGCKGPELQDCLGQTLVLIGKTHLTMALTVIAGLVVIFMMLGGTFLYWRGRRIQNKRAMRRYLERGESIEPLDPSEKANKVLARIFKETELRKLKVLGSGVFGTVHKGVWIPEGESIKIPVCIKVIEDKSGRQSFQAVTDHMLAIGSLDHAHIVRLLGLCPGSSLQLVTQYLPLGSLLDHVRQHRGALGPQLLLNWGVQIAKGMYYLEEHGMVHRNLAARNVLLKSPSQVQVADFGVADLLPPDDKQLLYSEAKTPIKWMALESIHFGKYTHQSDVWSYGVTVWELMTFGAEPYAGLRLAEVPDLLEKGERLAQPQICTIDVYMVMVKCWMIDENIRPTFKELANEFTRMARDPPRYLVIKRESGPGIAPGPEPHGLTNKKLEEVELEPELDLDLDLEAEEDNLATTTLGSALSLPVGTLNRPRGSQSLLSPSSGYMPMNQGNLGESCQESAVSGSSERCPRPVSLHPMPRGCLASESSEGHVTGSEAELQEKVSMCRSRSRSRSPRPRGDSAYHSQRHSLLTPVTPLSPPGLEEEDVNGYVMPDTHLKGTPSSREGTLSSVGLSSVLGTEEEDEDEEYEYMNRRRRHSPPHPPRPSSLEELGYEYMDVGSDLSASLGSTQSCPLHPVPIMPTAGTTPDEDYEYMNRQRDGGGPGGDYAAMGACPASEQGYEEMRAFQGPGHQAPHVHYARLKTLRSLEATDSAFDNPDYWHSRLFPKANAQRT
Chain of Calcium/calmodulin-dependent protein kinase type II subunit alpha (Homo sapiens) (Q9UQM7 whole entry, the tested form may be a part): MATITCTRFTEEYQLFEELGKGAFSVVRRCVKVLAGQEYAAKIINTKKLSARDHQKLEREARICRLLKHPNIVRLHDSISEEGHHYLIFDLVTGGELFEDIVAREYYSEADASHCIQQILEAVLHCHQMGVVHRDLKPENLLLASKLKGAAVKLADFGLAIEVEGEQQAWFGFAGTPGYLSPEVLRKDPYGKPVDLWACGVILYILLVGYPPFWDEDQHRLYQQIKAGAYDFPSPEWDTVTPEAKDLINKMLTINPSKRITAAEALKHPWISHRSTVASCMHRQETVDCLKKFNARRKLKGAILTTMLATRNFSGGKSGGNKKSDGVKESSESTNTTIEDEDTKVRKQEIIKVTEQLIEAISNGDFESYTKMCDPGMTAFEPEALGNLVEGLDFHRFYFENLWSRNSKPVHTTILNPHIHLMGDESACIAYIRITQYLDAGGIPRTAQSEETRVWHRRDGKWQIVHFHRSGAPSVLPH
Chain of Serine/threonine-protein kinase Nek6 (Homo sapiens) (Q9HC98 whole entry, the tested form may be a part): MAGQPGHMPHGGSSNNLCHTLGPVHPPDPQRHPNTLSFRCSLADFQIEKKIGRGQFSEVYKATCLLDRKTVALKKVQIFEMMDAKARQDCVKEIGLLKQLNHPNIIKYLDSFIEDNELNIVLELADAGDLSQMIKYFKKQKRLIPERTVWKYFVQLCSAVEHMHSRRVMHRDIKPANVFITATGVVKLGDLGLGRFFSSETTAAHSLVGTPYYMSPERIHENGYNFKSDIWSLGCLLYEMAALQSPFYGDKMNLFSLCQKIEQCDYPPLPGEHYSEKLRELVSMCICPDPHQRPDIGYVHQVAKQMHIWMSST
Chain of Mitogen-activated protein kinase kinase kinase 9 (Homo sapiens) (P80192 whole entry, looked up, the tested form may be a part): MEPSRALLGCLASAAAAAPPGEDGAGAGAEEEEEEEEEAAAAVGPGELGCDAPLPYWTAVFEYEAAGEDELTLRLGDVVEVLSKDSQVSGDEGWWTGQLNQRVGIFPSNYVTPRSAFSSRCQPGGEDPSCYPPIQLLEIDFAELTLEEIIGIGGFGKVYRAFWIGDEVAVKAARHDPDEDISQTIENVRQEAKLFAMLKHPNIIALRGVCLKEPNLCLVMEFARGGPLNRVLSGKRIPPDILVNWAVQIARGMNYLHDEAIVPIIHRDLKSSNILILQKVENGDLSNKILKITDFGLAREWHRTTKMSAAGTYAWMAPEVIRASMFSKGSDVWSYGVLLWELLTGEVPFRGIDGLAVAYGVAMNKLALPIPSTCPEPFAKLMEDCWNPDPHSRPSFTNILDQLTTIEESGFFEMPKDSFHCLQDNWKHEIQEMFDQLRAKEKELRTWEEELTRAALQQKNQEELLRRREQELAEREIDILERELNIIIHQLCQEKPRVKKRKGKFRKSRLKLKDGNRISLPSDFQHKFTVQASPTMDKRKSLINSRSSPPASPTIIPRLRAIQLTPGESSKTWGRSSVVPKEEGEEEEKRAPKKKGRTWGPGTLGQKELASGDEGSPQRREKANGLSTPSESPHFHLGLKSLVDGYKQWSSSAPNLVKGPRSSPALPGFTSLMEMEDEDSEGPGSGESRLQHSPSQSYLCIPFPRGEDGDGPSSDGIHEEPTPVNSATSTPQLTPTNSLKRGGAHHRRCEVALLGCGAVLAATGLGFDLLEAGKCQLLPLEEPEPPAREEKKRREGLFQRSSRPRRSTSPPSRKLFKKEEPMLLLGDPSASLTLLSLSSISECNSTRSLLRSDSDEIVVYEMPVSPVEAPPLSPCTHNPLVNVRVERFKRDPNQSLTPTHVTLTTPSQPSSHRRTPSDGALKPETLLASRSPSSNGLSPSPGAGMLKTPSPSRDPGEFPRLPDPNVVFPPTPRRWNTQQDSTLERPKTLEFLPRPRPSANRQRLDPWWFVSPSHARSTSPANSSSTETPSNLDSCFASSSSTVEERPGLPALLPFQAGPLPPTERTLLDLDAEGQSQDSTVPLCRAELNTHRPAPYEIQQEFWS
Chain of Ribosomal protein S6 kinase alpha-4 (Homo sapiens) (O75676 whole entry, looked up, the tested form may be a part): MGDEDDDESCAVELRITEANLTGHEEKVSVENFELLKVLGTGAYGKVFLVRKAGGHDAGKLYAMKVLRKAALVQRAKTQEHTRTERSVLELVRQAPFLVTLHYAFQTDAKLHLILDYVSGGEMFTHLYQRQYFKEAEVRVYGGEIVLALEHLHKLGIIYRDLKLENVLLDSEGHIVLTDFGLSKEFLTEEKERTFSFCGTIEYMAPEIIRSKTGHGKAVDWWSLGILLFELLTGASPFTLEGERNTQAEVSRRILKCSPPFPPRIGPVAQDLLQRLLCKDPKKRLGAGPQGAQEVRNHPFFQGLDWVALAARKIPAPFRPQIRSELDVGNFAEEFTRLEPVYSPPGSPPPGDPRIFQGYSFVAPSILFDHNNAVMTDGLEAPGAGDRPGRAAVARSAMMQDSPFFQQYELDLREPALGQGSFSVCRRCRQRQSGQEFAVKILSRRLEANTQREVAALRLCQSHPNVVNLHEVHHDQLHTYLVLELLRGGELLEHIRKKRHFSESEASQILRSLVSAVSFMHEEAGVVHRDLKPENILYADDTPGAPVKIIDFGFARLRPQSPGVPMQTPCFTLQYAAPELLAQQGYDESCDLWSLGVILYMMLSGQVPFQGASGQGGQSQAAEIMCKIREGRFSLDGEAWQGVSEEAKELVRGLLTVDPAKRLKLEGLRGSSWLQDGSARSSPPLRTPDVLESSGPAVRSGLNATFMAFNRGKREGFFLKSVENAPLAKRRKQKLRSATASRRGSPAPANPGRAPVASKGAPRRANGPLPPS
Chain of Dual specificity mitogen-activated protein kinase kinase 4 (Homo sapiens) (P45985 whole entry, the tested form may be a part): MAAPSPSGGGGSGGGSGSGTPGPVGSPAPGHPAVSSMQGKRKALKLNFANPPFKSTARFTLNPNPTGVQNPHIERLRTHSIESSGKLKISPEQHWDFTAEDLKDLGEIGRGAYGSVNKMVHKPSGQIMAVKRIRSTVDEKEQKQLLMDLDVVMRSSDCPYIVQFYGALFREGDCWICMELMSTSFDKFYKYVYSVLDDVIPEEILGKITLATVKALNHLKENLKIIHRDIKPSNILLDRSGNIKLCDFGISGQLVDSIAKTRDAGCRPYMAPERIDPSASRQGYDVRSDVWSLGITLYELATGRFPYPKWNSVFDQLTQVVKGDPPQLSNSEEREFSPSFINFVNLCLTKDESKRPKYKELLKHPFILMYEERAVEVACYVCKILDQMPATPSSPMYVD
Chain of RAC-gamma serine/threonine-protein kinase (Homo sapiens) (Q9Y243 whole entry): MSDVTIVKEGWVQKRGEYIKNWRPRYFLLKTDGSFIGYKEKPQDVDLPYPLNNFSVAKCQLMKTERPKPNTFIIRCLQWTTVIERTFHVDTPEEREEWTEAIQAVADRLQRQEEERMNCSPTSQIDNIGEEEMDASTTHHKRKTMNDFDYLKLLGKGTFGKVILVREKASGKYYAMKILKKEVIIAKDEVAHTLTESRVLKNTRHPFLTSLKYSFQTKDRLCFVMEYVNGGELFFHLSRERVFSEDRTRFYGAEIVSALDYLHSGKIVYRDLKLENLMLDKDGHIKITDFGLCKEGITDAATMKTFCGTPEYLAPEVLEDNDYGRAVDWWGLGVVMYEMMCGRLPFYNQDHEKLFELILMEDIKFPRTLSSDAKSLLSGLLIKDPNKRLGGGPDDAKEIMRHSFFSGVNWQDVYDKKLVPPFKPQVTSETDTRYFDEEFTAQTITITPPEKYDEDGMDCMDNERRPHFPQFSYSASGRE

As to `COCCN[C@H]1CC[C@H](Nc2cc(-c3csc(NCC4(C#N)CCOCC4)n3)c(Cl)cn2)CC1`, the Activity in data set [1] is 65%; in [2] it was 93%; in data set [3], 100%; in data set [4] it was 57%; in data set [5] it was 96%; in [6], 86%. Also, the Activity in data set [8] stood at 98%; in data set [9], 100%; in data set [10], 100%; in data set [11], 100%; in data set [12] it was 94%; in data set [13], 79%. The Activity in [14] is 84%; in the data set with MV4-11, “Dose-dependent effect”; in [15] it was 99%; in [16], 100%. Moreover, in [7], the Vd stood at 44.5 L/kg. Further, the GI50 with GISTT1 amounted to 2.1 nM.
